V1aR counter: activates human V1a receptor in oxytocin agonist counter-screen. 320,000 compounds, 0.25% hits. CHO-V1R cells, Fluo-8 calcium fluorescence, agonist mode; 0% DMSO, 100% 3 nM vasopressin. P37288. activation, % at 3 µM;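 active = activation above the mean activation of all tested compounds plus 3 SD, per screening run, cut at about 20% in these data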;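 also: signal is peak over basal fluorescence ratio across a 100 second FLIPR read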
OXTR potentiator: potentiators of human oxytocin receptor | activation, % at 3 µM | CHO-OTR cells, Fluo-8 calcium fluorescence, potentiator mode; 0% = oxytocin EC15, 100% = EC100 | P30559 | AID 2445 | 320,000 compounds, 0.061% hits;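 active = activation above that plate's cutoff, the mean activation of tested compounds plus 3 SD, cut at about 6.6% in these data, passing the limit was not always enough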;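 also: 100% uses oxytocin at 75 nM as the full agonist control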
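assay system = CHO-OTR cells, human receptor | schedule = compound 6 min at room temperature before oxytocin, 100 s read | detection = Fluo-8 intracellular calcium fluorescence, ex 470-495, em 515-575 nm | evaluation = normalized max/min fluorescence ratio, % activation | control set = EC15 oxytocin alone as 0%, 75 nM oxytocin (EC100) as 100%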
M4 ag: agonists of human muscarinic M4 receptor (CHRM4). activation, % at 3 µM. 360,000 compounds, 0.14% hits. CHO-K1 hM4/Gqi5, Fluo-8 calcium fluorescence; vehicle 0%, full acetylcholine response 100%;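 active = activation above the run mean over all test wells plus 3 SD, cut at about 32% in these data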;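 also: peak over basal fluorescence ratio per well then scaled between controls; 0% = DMSO wells and 100% = acetylcholine at EC100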
Target sequence (P08173 whole entry, looked up): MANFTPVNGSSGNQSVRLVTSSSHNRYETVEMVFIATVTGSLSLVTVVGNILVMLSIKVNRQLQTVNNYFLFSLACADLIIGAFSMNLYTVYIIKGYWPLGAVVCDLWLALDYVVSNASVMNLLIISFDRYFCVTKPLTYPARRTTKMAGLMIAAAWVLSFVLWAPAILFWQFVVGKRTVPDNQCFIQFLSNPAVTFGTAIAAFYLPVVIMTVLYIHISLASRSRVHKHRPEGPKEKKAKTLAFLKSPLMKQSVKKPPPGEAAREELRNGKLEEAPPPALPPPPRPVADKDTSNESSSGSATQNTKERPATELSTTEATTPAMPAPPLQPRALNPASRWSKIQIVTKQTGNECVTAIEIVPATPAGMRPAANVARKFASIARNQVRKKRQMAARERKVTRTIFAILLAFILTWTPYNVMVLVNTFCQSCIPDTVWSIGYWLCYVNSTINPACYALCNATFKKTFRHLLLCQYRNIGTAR
M4 PAM: CHRM4 positive allosteric modulation. P08173. CHO-K1 hM4/Gqi5, Fluo-8 calcium fluorescence, ACh EC20; 0% = ACh EC20, 100% = maximal ACh. activation, % at 3 µM. 360,000 compounds, 0.4% hits. AID 624126;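 active = activation above its plate's cutoff, the mean activation of sample wells plus 3 SD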
OXTR ag: agonists of human oxytocin receptor; P30559; CHO-OTR cells, Fluo-8 calcium fluorescence; normalized: DMSO 0%, oxytocin 100%; activation, % at 3 µM; 320,000 compounds, 0.32% hits; AID 2435;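 active = activation above the mean of all tested compounds plus 3 SD, cutoff set per screening run, cut at about 20% in these data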;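 also: peak over basal fluorescence ratio from a 100 s FLIPR kinetic read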
CHRM4 antagonist: CHRM4 antagonism in calcium assay. CHO-hM4 cells, ACh EC80, Fluo-8 calcium fluorescence. P08173. inhibition, % at 3 µM. AID 624125. 360,000 compounds, 0.73% hits;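 active = inhibition above its plate's cutoff, the mean inhibition of sample wells plus 3 SD, cut at about 27% in these data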;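 also: 0% = acetylcholine EC80 with DMSO and 100% = DMSO without agonist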
An asterisk follows results filed as active; nt = not tested or not shown. Most compounds without a hit are left out; they make up all but 1.5% or so of the library.

SMILES	V1aR counter	OXTR potentiator	M4 ag	M4 PAM	OXTR ag	CHRM4 antagonist
Cc1ccc(NC(=O)CN(C)C(=O)COc2ccc(Br)cc2)cc1	nt	nt	0.0	-4.5	nt	5.1
CCCCCCCN1C(N(C)C)=NC[C@@H]1Cc1ccccc1	2.2	-1.6	3.0	-14.4	5.5	32.4*
Cc1cc(C(=O)CN2C(=O)CCC2=O)c(C)n1Cc1ccccc1	3.7	-18.3	4.0	18.1*	11.8	-12.0
COc1ccc(-c2csc(NC(=O)Cc3ccccc3F)n2)cc1OC	7.0	-15.9	8.5	-21.1	2.1	44.9*
O=C(OCc1ccccc1)N1C=CCC[C@@H]1c1c(Cl)cccc1Br	nt	nt	-2.2	-9.2	nt	-17.2
C[N+](C)(CCOc1ccccc1)Cc1ccccc1	nt	nt	0.2	-4.2	nt	7.5
CCCOc1ccc(C(=O)NNC(=S)NC(=O)c2ccco2)cc1	97.7*	-21.3	126.2*	-48.5	94.9*	19.3
Cc1ccc(NC(=O)N2CCc3ccccc3C2)cc1	-0.7	-0.9	1.1	-3.1	-1.7	0.8
Cc1ccc(CNc2nc(NCc3ccccc3)nc3ccsc23)c(C)c1	nt	nt	22.2	-13.1	nt	28.2*
CCNC(=O)C1(C)CCN(C(=O)c2ccc(OC(F)F)cc2)C1 (stereo unspecified)	nt	nt	1.1	7.2	nt	-5.1
CC(=O)Nc1ccc(OCCC[n+]2ccccc2)cc1	-0.4	6.9	0.0	-10.5	1.7	11.1
O=C(CSc1nc(O)cc(=O)n1-c1ccccc1)Nc1ccc2c3c(cccc13)CC2	0.1	-5.3	1.1	19.5*	-0.7	-12.3
Cc1cc(C)n2nc(CCCCc3nc4nc(C)cc(C)n4n3)nc2n1	0.5	-2.6	nt	nt	0.4	nt
O=C(CCCn1ncn2c(cc3occc32)c1=O)NCc1cccc(Cl)c1	1.0	-3.9	3.1	20.3*	-0.7	-12.7
NC(=O)c1oc2ccccc2c1NC(=O)c1ccc(F)cc1	1.3	-6.7	7.0	-18.3	0.9	39.4*
CCN(CC)c1ccc(/C=C/c2cc(-c3ccccc3)c3ccccc3n2)cc1	9.0	-5.5	23.7	-4.9	6.1	30.8*
O=C1CCCN1CCCNc1nc(NCc2ccccc2)nc2ccsc12	nt	nt	144.6*	-14.9	nt	95.8*
CCOc1ccccc1CN1CCNC(=O)C1CC(=O)NCc1cc(C)n(C)n1 (stereo unspecified)	-0.8	-9.2	0.4	-2.5	-0.6	6.7
CCN1CCN(c2ccc(S(=O)(=O)N3CCCCC3)cc2NC(=O)Cc2ccccc2)CC1	-0.2	-11.6	0.8	-6.5	0.5	12.4
Oc1cnn(-c2ccccc2)c1	0.5	-5.9	1.5	30.9*	0.8	11.7
COc1ccc(/C=C(/NC(=O)c2ccco2)C(=O)NCc2ccco2)cc1OC	3.8	-3.1	-1.6	25.5*	-1.1	-9.5
CC1CCCCN1CCCNC(=O)C1CCN(c2nc3ccccc3o2)CC1 (stereo unspecified)	0.0	-6.1	1.0	-15.9	0.4	54.7*
Cc1ccc(NS(=O)(=O)c2ccc(OCC(=O)Nc3cccc([N+](=O)[O-])c3)c(C)c2)cc1	0.3	-11.3	4.1	-27.7	0.8	29.9*
COc1ccc(S(=O)(=O)Nc2ccccc2C(=O)Nc2nc(-c3ccc(F)cc3)cs2)cc1OC	10.7	-16.1	17.7	-13.9	16.1	32.6*
COc1ccc(-c2csc(N(CCCN(C)C)C(=O)c3ccccc3F)n2)cc1	4.9	-0.5	5.1	4.3	6.5	2.6
SMILES	V1aR counter	OXTR potentiator	M4 ag	M4 PAM	OXTR ag	CHRM4 antagonist
Cc1ccc(C2C(C#N)=C(N)SC(N)=C2C#N)c(C)c1	21.1*	-24.3	17.1	-5.8	20.2*	-0.9
O=C(N/N=C/c1c(O)ccc2ccccc12)c1cccnc1	14.2	-22.5	4.5	-2.2	7.7	4.6
CCN(CC(=O)NCc1cccs1)C(=O)COc1ccc(C(C)=O)cc1	0.6	-1.9	1.9	1.7	1.4	10.9
O=C(CNC(=O)c1cccc(-n2cnnn2)c1)Nc1ccc(F)c(F)c1	0.2	-7.3	0.4	4.9	-0.4	-3.7
C[C@H]1COC(=O)[C@H](Cc2ccc(F)cc2)C/C=C\C[C@@H](CC(=O)NCCO)C(=O)N1	1.1	-2.8	0.6	-0.5	1.6	1.2
Cn1cccc1C(=O)N/N=C/c1c(Cl)cccc1Cl	-0.1	0.4	1.5	1.7	-1.7	-6.7
CN1C(=O)c2cccc(NCCCN3C(=O)c4ccccc4C3=O)c2C1=O	0.4	2.1	1.1	12.4	0.1	-12.0
Clc1cccc(-c2cccc3nccn23)c1Cl	nt	nt	4.0	-0.8	nt	-6.1
S=C(Nc1cccc2ccccc12)NN1CCCCCC1	nt	nt	-1.2	-16.9	nt	34.8*
CCOc1cc(/C=N/NC(=O)c2cccc(S(=O)(=O)N3CCCC3)c2)ccc1OCC(=O)N(C)C	-0.4	-4.7	0.4	-5.3	-0.4	8.6
O=c1c2ccccc2sc2ccc(NCCCN3CCOCC3)cc12	11.0	-12.3	32.9*	0.0	10.2	-14.9
COC(=O)c1ccccc1NC(=O)c1onc(C)c1Cl	nt	nt	-0.5	2.2	nt	0.6
O=C1Nc2ccc(Br)cc2/C1=C/C(=O)c1ccc2c(c1)OCO2	0.4	-9.5	5.2	-28.6	-0.3	46.9*
O=c1[nH]c2cc(NCCO)c([N+](=O)[O-])cc2[nH]1	-0.4	-4.5	0.7	-3.6	-0.1	-2.0
O=C(COc1ncnc2ccccc12)NC1CCCCC1	1.8	-3.3	-0.3	8.2	0.4	-6.1
CS(=O)(=O)N1CCN(c2ccc([N+](=O)[O-])c3cccnc23)CC1	0.2	3.7	1.9	21.4	0.2	34.9*
CC(C)(C)c1ccc(C(=O)OC/C(O)=C(\C#N)c2nc3ccccc3s2)cc1	0.4	-4.4	0.9	4.3	1.0	-7.8
Nc1ccc2c3c(cccc13)C(=O)N(c1ccccc1)C2=O	nt	nt	70.5*	-27.8	nt	30.6*
CCn1c(SCC(=O)Nc2nccs2)nnc1C1CC1	0.2	-6.8	0.4	25.1*	-0.1	-2.1
CC(O)(C(=O)c1ccccc1)c1ccccc1 (stereo unspecified)	nt	nt	0.0	21.5	nt	6.1
CSc1cccc(NC(=S)N(CCN(C)C)C(C)c2ccccn2)c1 (stereo unspecified)	0.4	-9.3	6.5	15.6	4.1	33.3*
CSc1ccc(/C=N/NC(=O)CN2CCN(Cc3ccc(Cl)cc3)CC2)cc1	4.7	-4.7	2.0	-16.7	5.8	34.7*

Compound activity as filed in PubChem BioAssay.
